Laboratory results reported in ChEMBL document CHEMBL3352237, “Synthesis and biological evaluation of novel peptide BF2 as an antibacterial agent against clinical isolates of vancomycin-resistant enterococci” (J Med Chem, 2014).

Legend:
Enterococcus faecium [1] = test: Bactericidal activity against vancomycin-resistant Enterococcus faecium clinical isolate 5484 after 24 hrs by two-fold serial dilution method; type: functional; settings: isolate 5484, 24 h
Enterococcus faecalis [2] = test: Bactericidal activity against vancomycin-resistant Enterococcus faecalis clinical isolate 22/203 after 24 hrs by two-fold serial dilution method; type: functional; settings: isolate 22/203, 24 h
Enterococcus faecium [3] = test: Bactericidal activity against vancomycin-resistant Enterococcus faecium clinical isolate 27/221 after 24 hrs by two-fold serial dilution method; type: functional; settings: isolate 27/221, 24 h
Enterococcus faecalis [4] = test: Antibacterial activity against vancomycin-resistant Enterococcus faecalis clinical isolate 7077 after overnight incubation by two-fold serial dilution method; type: functional
Enterococcus [5] = test: Antibacterial activity against Enterococcus infected in Wistar albino rat assessed as reduction in cell count at 3 times MIC, iv after 1 hr relative to control; type: functional; set-up: scale not given: the % may be the effect or the level left
Summary of the method: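 Female Wistar albino rats, 40−45 days old, 125−150 g, 5 groups of 3. Enterococci were grown to log phase in MH broth, centrifuged at 1000g for 15 min, and diluted in PBS to 4 × 10^6 CFU/mL. Rats were inoculated i.v. and treated i.v. 1 h later with 12.5, 25 or 37.5 mg/kg peptide, PBS vehicle, or linezolid 25 mg/kg. Tail-vein blood taken 1 h post-treatment was plated on blood agar, incubated overnight at 37 °C, and colonies counted.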

Enterococcus [6] = test: Antibacterial activity against vancomycin-resistant Enterococcus clinical isolate after 18 to 20 hrs by checkerboard titration method in presence of linezolid; type: functional
Enterococcus faecalis [7] = test: Bactericidal activity against vancomycin-resistant Enterococcus clinical isolate assessed as log reduction at 2 times MIC after 60 to 120 mins by serial dilution method; type: functional
Summary of the method: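 Time-kill assay: enterococci exposed to peptide at 2× MIC, with viable counts read as log10 CFU/mL over a 60–120 min exposure. Run on ATCC 29212 and a clinical isolate.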

Enterococcus [8] = test: Antibacterial activity against Enterococcus infected in iv dosed Wistar albino rat assessed as reduction in cell count after 1 hr relative to control; type: functional, organism-based
Summary of the method: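 Female Wistar albino rats, 40−45 days old, 125−150 g, 5 groups of 3. Enterococci grown in MH broth to log phase, spun at 1000g for 15 min, diluted in PBS to 4 × 10^6 CFU/mL and inoculated i.v. Treatment i.v. 1 h later at 12.5, 25 or 37.5 mg/kg. Vehicle was 0.1 mL PBS i.v.; linezolid 25 mg/kg i.v. was the positive control. Tail-vein blood taken 1 h after treatment, plated on blood agar, incubated at 37 °C in ambient air overnight, and colonies counted.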

Enterococcus faecium [9] = test: Bactericidal activity against vancomycin-resistant Enterococcus faecium clinical isolate 12875 after 24 hrs by two-fold serial dilution method; type: functional; settings: isolate 12875, 24 h
Enterococcus faecium [10] = test: Bactericidal activity against vancomycin-resistant Enterococcus faecium clinical isolate 31386 after 24 hrs by two-fold serial dilution method; type: functional; settings: isolate 31386, 24 h
Enterococcus [11] = test: Antibacterial activity against vancomycin-resistant Enterococcus ATCC 51299 after overnight incubation by two-fold serial dilution method; type: functional
Enterococcus [12] = test: Bactericidal activity against […] after 24 hrs by two-fold serial dilution method; type: functional; settings: ATCC 29212, 24 h
Enterococcus faecium [13] = test: Bactericidal activity against vancomycin-resistant Enterococcus faecium clinical isolate 16115 after 24 hrs by two-fold serial dilution method; type: functional; settings: isolate 16115, 24 h
Enterococcus faecium [14] = test: Antibacterial activity against vancomycin-resistant Enterococcus faecium clinical isolate 16115 after overnight incubation by two-fold serial dilution method; type: functional
Enterococcus faecalis [15] = test: Antibacterial activity against vancomycin-resistant Enterococcus faecalis clinical isolate 21/235 after overnight incubation by two-fold serial dilution method; type: functional
Enterococcus faecalis [16] = test: Antibacterial activity against vancomycin-resistant Enterococcus faecalis clinical isolate 5648 after overnight incubation by two-fold serial dilution method; type: functional
Enterococcus faecium [17] = test: Antibacterial activity against vancomycin-resistant Enterococcus faecium clinical isolate 16475 after overnight incubation by two-fold serial dilution method; type: functional
[18] = Hemolytic activity against human RBC at MIC after 1 hr by spectrophotometry; type: ADME, cell-based; settings: erythrocyte
Enterococcus [19] = test: Antibacterial activity against vancomycin-resistant Enterococcus clinical isolate after 18 to 20 hrs by checkerboard titration method in presence of vancomycin; type: functional
Enterococcus faecium [20] = test: Antibacterial activity against vancomycin-resistant Enterococcus faecium clinical isolate 12/266 after overnight incubation by two-fold serial dilution method; type: functional
Enterococcus faecalis [21] = test: Antibacterial activity against vancomycin-resistant Enterococcus faecalis clinical isolate 7079 after overnight incubation by two-fold serial dilution method; type: functional
Enterococcus faecium [22] = test: Antibacterial activity against vancomycin-resistant Enterococcus faecium clinical isolate 8/224 after overnight incubation by two-fold serial dilution method; type: functional
Enterococcus faecium [23] = test: Bactericidal activity against vancomycin-resistant Enterococcus faecium clinical isolate 17301 after 24 hrs by two-fold serial dilution method; type: functional; settings: isolate 17301, 24 h
Enterococcus faecalis [24] = test: Bactericidal activity against vancomycin-resistant Enterococcus faecalis clinical isolate 5642 after 24 hrs by two-fold serial dilution method; type: functional; settings: isolate 5642, 24 h
Enterococcus faecalis [25] = test: Bactericidal activity against vancomycin-resistant Enterococcus faecalis clinical isolate 7670 after 24 hrs by two-fold serial dilution method; type: functional; settings: isolate 7670, 24 h
Enterococcus faecalis [26] = test: Bactericidal activity against vancomycin-resistant Enterococcus faecalis clinical isolate 21/235 after 24 hrs by two-fold serial dilution method; type: functional; settings: isolate 21/235, 24 h
Enterococcus faecium [27] = test: Antibacterial activity against vancomycin-resistant Enterococcus faecium clinical isolate 5396 after overnight incubation by two-fold serial dilution method; type: functional
Enterococcus faecium [28] = test: Antibacterial activity against vancomycin-resistant Enterococcus faecium clinical isolate 31176 after overnight incubation by two-fold serial dilution method; type: functional
Enterococcus faecium [29] = test: Antibacterial activity against vancomycin-resistant Enterococcus faecium clinical isolate 12875 after overnight incubation by two-fold serial dilution method; type: functional
Enterococcus [30] = test: Bactericidal activity against vancomycin-resistant Enterococcus ATCC 51299 after 24 hrs by two-fold serial dilution method; type: functional; settings: ATCC 51299, 24 h
[31] = Hemolytic activity against human RBC at 5 times MIC after 1 hr by spectrophotometry; type: ADME, cell-based, Erythrocyte; settings: red blood cells, read-out: Activity
Enterococcus faecium [32] = test: Bactericidal activity against vancomycin-resistant Enterococcus faecium clinical isolate 151495 after 24 hrs by two-fold serial dilution method; type: functional; settings: isolate 151495, 24 h
Enterococcus faecalis [33] = test: Bactericidal activity against vancomycin-resistant Enterococcus faecalis clinical isolate 7077 after 24 hrs by two-fold serial dilution method; type: functional; settings: isolate 7077, 24 h
Enterococcus faecium [34] = test: Bactericidal activity against vancomycin-resistant Enterococcus faecium clinical isolate 23/240 after 24 hrs by two-fold serial dilution method; type: functional; settings: isolate 23/240, 24 h
Enterococcus faecalis [35] = test: Antibacterial activity against vancomycin-resistant Enterococcus faecalis clinical isolate 6093 after overnight incubation by two-fold serial dilution method; type: functional
Enterococcus faecium [36] = test: Antibacterial activity against vancomycin-resistant Enterococcus faecium clinical isolate 27/16917 after overnight incubation by two-fold serial dilution method; type: functional; settings: isolate 27/1691
Enterococcus [37] = test: Antibacterial activity against vancomycin-resistant Enterococcus ATCC 51299 after 18 to 20 hrs by checkerboard titration method in presence of vancomycin; type: functional
Enterococcus faecalis [38] = test: Bactericidal activity against vancomycin-resistant Enterococcus faecalis clinical isolate 7079 after 24 hrs by two-fold serial dilution method; type: functional; settings: isolate 7079, 24 h
Enterococcus faecalis [39] = test: Antibacterial activity against vancomycin-resistant Enterococcus faecalis clinical isolate 387702 after overnight incubation by two-fold serial dilution method; type: functional

H-RWRLLLLKKH-OH
active: Activity (Enterococcus [8]) Dose-dependent effect
82%: Activity (Enterococcus [5])
< 5%: hemolysis at 1 h, 5 times MIC [31]
2: fractional inhibitory concentration index (FICI) (Enterococcus [6])
6.25 µg/mL: MIC (Enterococcus faecium [20]) | MIC (Enterococcus faecium [27]) | MIC (Enterococcus faecium [28]) | MIC (Enterococcus faecalis [39])
0.06: fractional inhibitory concentration index (FICI) (Enterococcus [37])
12.5 µg/mL: MIC (Enterococcus faecalis [4]) | MIC (Enterococcus faecium [14]) | MIC (Enterococcus faecalis [15]) | MIC (Enterococcus faecalis [16]) | MIC (Enterococcus faecium [17]) | MIC (Enterococcus faecalis [21]) | MIC (Enterococcus faecium [22]) | MIC (Enterococcus faecium [29]) | MIC (Enterococcus faecalis [35]) | MIC (Enterococcus faecium [36])
Non-toxic: Activity [18]
0.25: fractional inhibitory concentration index (FICI) (Enterococcus [19])
25 µg/mL: MBC (Enterococcus faecium [1]) | MBC (Enterococcus faecalis [2]) | MBC (Enterococcus faecium [3]) | MBC (Enterococcus faecalis [7]) | MBC (Enterococcus faecium [9]) | MBC (Enterococcus faecium [10]) | MIC (Enterococcus [11]) | MBC (Enterococcus [12]) | MBC (Enterococcus faecium [13]) | MBC (Enterococcus faecium [23]) | MBC (Enterococcus faecalis [24]) | MBC (Enterococcus faecalis [25]) | MBC (Enterococcus faecalis [26]) | MBC (Enterococcus [30]) | MBC (Enterococcus faecium [32]) | MBC (Enterococcus faecalis [33]) | MBC (Enterococcus faecium [34]) | MBC (Enterococcus faecalis [38])
